Assay results gathered from unrelated publications.
Each line is one published result; the experiments were not run side by side.

SMILES | assay | system | conditions | measurement | result
COc1ncccc1-c1cnn2ccc(N3CCN(C(=O)OC(C)C)CC3)nc12 | – | mouse, plasma | oral, 10 mg/kg | bioavailability | ~100%
NS(=O)(=O)c1ccc(Cc2c(-c3cccc(-c4ccccc4)c3)nn(-c3nc(C(=O)O)cs3)c2C2CC2)cc1 | – | male CD-1 mouse, plasma | oral, 50 mg/kg | bioavailability | ~50%
CCC[C@@](N)(CO)CCc1ccc(OCCCCCC(C)C)cc1 | – | mouse, plasma | intravenous, 5 mg/kg | AUC(0-t) | 0.714 µM·h
Cc1cc(-c2nsc(=O)o2)c(S(C)(=O)=O)s1 | chemical stability | culture medium | – | half-life | 13.5 min
C[C@]12CC[C@H](n3ccnc3)CC1=CC[C@@H]1[C@@H]2CC[C@]2(C)C(n3cnc4ccccc43)=CC[C@@H]12.Cl | – | male CD-1 mouse, plasma | intravenous, 1 mg/kg | AUC(0-t) | 2040 ng·h/mL
Cc1cc(C)nc(Nc2ncc(C(=O)NCCc3c(C)[nH]c4ccccc34)cn2)c1 | metabolic stability | rat, liver microsomes | 1 µM | half-life | 3.8 min
O=C(NC1CCCCC1)Oc1ccc(-c2ccccc2)cc1 | metabolic stability | male Wistar rat, liver S9 | 1 µM, pH 7.4 | half-life | 19 min
O=C(Nc1nccs1)C(c1cc(F)ccc1O)N1Cc2ccc(-c3ccc(N4CCNCC4)cc3)cc2C1=O (centres unmarked) | – | mouse, plasma | oral, 20 mg/kg | bioavailability | 3%
CSc1sc(C)cc1-c1nsc(=O)o1 | chemical stability | culture medium | – | half-life | 110 min
O=C(NC1CCCCC1)Oc1ccc2ccccc2c1 | metabolic stability | male Wistar rat, liver S9 | 1 µM, pH 7.4 | half-life | 5 min
CCN(CC)CCCC[C@H](NC(=O)[C@H](CC(C)C)NC(=O)[C@H](C)NC(=O)[C@H](Cc1ccccc1)NC(=O)c1ccc(C(C)(C)C)cc1)C(=O)N[C@@H](CO)C(=O)OC | – | male Swiss mouse, plasma | intraperitoneal, 10 mg/kg | bioavailability | 25%
